From the RNAGym collection of RNA variant scans (doi:10.1126/science.aae0568)
Fewer inactive variants are shown than the library holds.

B1: tRNA (parent)
chain: GUUCCGUUGGCGUAAUGGUAACGCGUCUCCCUCCUAAGGAGAAGACUGCGGGUUCGAGUCCCGUACGGAACG

Variants of: B1
Experiment: yeast fitness relative to wild type (ratio to wild type); higher = fitter; tRNA-Arg(CCU), competitive growth, 37 C, YPD
Summary of the method: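 Gene amplicons from the start population and from each of six end populations were read by 100-nucleotide paired-end sequencing. Those end populations came from pooled Saccharomyces cerevisiae strains carrying tRNA-Arg(CCU) gene variants at the native locus, competed in YPD at 37°C for 24 hours. Fitness relative to wild type was worked out from changes in genotype frequencies. Genotypes needed ≥ 100 starting reads, and estimates < 0.5 were set to 0.5.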

| Variant | yeast fitness |
| --- | --- |
| C5G U7G A57G | ≤ 0.5 |
| C5G G68U | 0.678 |
| C5U C11G C33G | ≤ 0.5 |
| C5G U19C U35A A43C | ≤ 0.5 |
| C5G U26A A36C C61G A69G | ≤ 0.5 |
| C5U A45C G63C | ≤ 0.5 |
| C5U A42U C49G C60A | 0.575 |
| C5G U8C A20G A43U G51A A65C | ≤ 0.5 |
| C5U A45U C62G A65G | 0.698 |
| C5U C11A G50C C66U | ≤ 0.5 |
| C5U C11G G51A | ≤ 0.5 |
| C5U A37G A43C G63C | ≤ 0.5 |
| C5G U16A C33A A43C G50A A57U C60G | 0.523 |
| C5G U16A C29U A40U A65C | ≤ 0.5 |
| C5G U26G G38C G51C | ≤ 0.5 |
| C5U C11A A21G G23C U64A | ≤ 0.5 |
| C5U A14G A40G | 0.648 |
| C5G U7A A20C G68C | ≤ 0.5 |
| C5G U19C U32C | 0.766 |
| C5G G68C A69G | 0.54 |
| C5U C11U A36U C49G | ≤ 0.5 |
| C5G U35C C49U C61G | ≤ 0.5 |
| C5G U7G A14C U19A G58C | 0.584 |
| C5U A20C G67A | 1.01 |

| Variant | yeast fitness |
| --- | --- |
| C5G U8C C27G C33G U35A | ≤ 0.5 |
| C5G U16A C31G C66G | ≤ 0.5 |
| C5U A42C C60G | ≤ 0.5 |
| C5U A15U G17A C46G G63C C66A | ≤ 0.5 |
| C5U A14U G17C A36U | ≤ 0.5 |
| C5U C11G A15U G56C C61G | ≤ 0.5 |
| C5G U13G A20U A37G | 0.514 |
| C5U A14U U16A | ≤ 0.5 |
| C5U A15G C22G G41A A45U U47A C62U A69U | ≤ 0.5 |
| C5U A42U | 0.838 |
| C5U A20C A21U U53C U64A | ≤ 0.5 |
| C5G U7C U54A C61U | 0.557 |
| C5G U35A | 0.615 |
| C5U A21U C30G G58C | ≤ 0.5 |
| C5G U13G | 0.703 |
| C5U A14U C46U G52C A69U | ≤ 0.5 |
| C5U A42G G51C G56A | 0.698 |
| C5U C11G A14G C29G | ≤ 0.5 |
| C5U A37C G50C | ≤ 0.5 |
| C5G U7G C33A A70U | 0.57 |
| C5U A15G C66U | 0.632 |
| C5U A20C A40C C61U G68C | ≤ 0.5 |
| C5G U7C G52A | ≤ 0.5 |
| C5U A21G A57C | 0.562 |

| Variant | yeast fitness |
| --- | --- |
| C5G U19G | 0.916 |
| C5U A14G C29U A37U | ≤ 0.5 |
| C5G U7G C33A A65C | ≤ 0.5 |
| C5U A43C | 0.813 |
| C5U A14G A65G | 0.69 |
| C5G U13G C22G C29G A40U U54C C61G | 0.567 |
| C5G U53G A65G | ≤ 0.5 |
| C5U A40U A42C A65U | ≤ 0.5 |
| C5U A14C C29U C46A | ≤ 0.5 |
| C5U C11A C24G C27G A36U G38C U53G | ≤ 0.5 |
| C5U A21U G68A | ≤ 0.5 |
| C5U C11G C29G C46U | ≤ 0.5 |
| C5U A21U C31G A37C C66U | 0.51 |
| C5U A20C U53A | 0.544 |
| C5U A20C A70U | 0.732 |
| C5G U54C C55G | ≤ 0.5 |
| C5U A14G C24U U28C | ≤ 0.5 |
| C5U C11A A21C C27G | 0.564 |
| C5U A42G A45U C60G | ≤ 0.5 |
| C5U A45G C62U | 0.994 |
| C5U A14U C31G G63A | 0.575 |
| C5G U13C C62U | 0.602 |
| C5U C11G A15U U32A U35G | 0.562 |
| C5U A14U U32A U54C C55U | ≤ 0.5 |

| Variant | yeast fitness |
| --- | --- |
| C5G U13C A21C G68U | ≤ 0.5 |
| C5G U16A A43G G63U | 0.524 |
| C5U A21G C27U G41A G63U | ≤ 0.5 |
| C5G U28A G67C | 0.634 |
| C5U A37G U59G G68C | ≤ 0.5 |
| C5U A14G A65U G67A | 0.689 |
| C5U A36U C49G | ≤ 0.5 |
| C5G U16C G39C A57U | ≤ 0.5 |
| C5U A20U G50A U59C | 0.544 |
| C5U C11A U13C C24G C30G C46U | 0.629 |
| C5U A70G | 1.01 |
| C5U A70U | 0.98 |
| C5U A20U C49G A69C | ≤ 0.5 |
| C5G U54C G56C G58A | ≤ 0.5 |
| C5U A36G C55G | ≤ 0.5 |
| C5U A20C C34A U64C | ≤ 0.5 |
| C5G U7A A20C C46U | ≤ 0.5 |
| C5U A37G A40C U47A | ≤ 0.5 |
| C5U A21G G39C | 0.515 |
| C5U A21G C29U A45U | 0.538 |
| C5U C11A A45G | 0.537 |
| C5U A43C C49U G50A | ≤ 0.5 |
| C5U A15G U19A A21U C34U | ≤ 0.5 |
| C5U A37G G56C | 0.533 |

| Variant | yeast fitness |
| --- | --- |
| C5G U16C A20G | ≤ 0.5 |
| C5G U28A | 0.669 |
| C5G U28C | 0.737 |
| C5U A20U U28G U32G C34G | ≤ 0.5 |
| C5U A21U U53A A57U C60A G68C | ≤ 0.5 |
| C5G U13C C24U | ≤ 0.5 |
| C5G G50A A65G | 0.587 |
| C5U A15U C30G C33G A40G A43U | ≤ 0.5 |
| C5G U26C A42G A57G A70G | ≤ 0.5 |
| C5G U7G A20G | ≤ 0.5 |
| C5G U19C A57U | 0.533 |
| C5U A15U C31U A43U C49U | ≤ 0.5 |
| C5G U7A C11U C31A A45C | ≤ 0.5 |
| C5G U35A C49A G51C | ≤ 0.5 |
| C5U C11A A14C C33G | ≤ 0.5 |
| C5G U26C A43G U47C | ≤ 0.5 |
| C5U A14C A15U G17A U26C A42U A45C | 0.508 |
| C5G U7C C11G A40G A57U A70U | ≤ 0.5 |
| C5G U8A A20C A43C C46A | ≤ 0.5 |
| C5U A40C A65U | 0.643 |
| C5G U64A | 0.784 |
| C5U C11U A15C C29A C30A A36U G38C C61U C66A | ≤ 0.5 |
| C5U A14C | 0.593 |
| C5G U35C C66U | 0.546 |

| Variant | yeast fitness |
| --- | --- |
| C5U A20C A36G | 0.632 |
| C5U A14G C24U A40U C55G | ≤ 0.5 |
| C5G U32A | 0.678 |
| C5G U32G | 0.776 |
| C5U A15U G39A U53A G68C | ≤ 0.5 |
| C5U A20U C61U C62U | ≤ 0.5 |
| C5G G52C C66U | ≤ 0.5 |
| C5U C11G U13C A15U U32A U35G C55A C61G | ≤ 0.5 |
| C5G U26A C46U | 0.96 |
| C5U A15G A42C C49A | ≤ 0.5 |
| C5U A15G C22U A37U A65C | ≤ 0.5 |
| C5G U26C C30U C49U | ≤ 0.5 |
| C5G U13A C22G U59A | ≤ 0.5 |
| C5G U7C C34A | ≤ 0.5 |
| C5U A45U C46G C60A | 0.597 |
| C5U A20C C27U G39A G56A G58C | ≤ 0.5 |
| C5G U53C A65C | ≤ 0.5 |
| C5G U54C | 0.814 |
| C5G G48A C62G A69U | 0.768 |
| C5U A14U C30U G39C | ≤ 0.5 |
| C5G G56A | 0.975 |
| C5G U16A | 0.959 |
| C5U C11U A36U C62A | ≤ 0.5 |
| C5U A14U G41C | ≤ 0.5 |

| Variant | yeast fitness |
| --- | --- |
| C5G U13A C22G C29G A40U | 0.556 |
| C5U A15U G25A C29U C31U C34U | ≤ 0.5 |
| C5U A57U C61U | 0.59 |
| C5G U16A C33A A43C | ≤ 0.5 |
| C5U C11A A20C C22G C30U C31G C61A | 0.543 |
| C5G U26C G51C A57U | ≤ 0.5 |
| C5U C11A C34G | ≤ 0.5 |
| C5U A14U A21G A65C | ≤ 0.5 |
| C5U A21U C31U G52A A69G | ≤ 0.5 |
| C5U A20U G56C A65G A70U | ≤ 0.5 |
| C5G G63C | 0.626 |
| C5G G63A | 0.843 |
| C5U A69C | 0.865 |
| C5U A14C G41C | 0.613 |
| C5G G51C A65C | ≤ 0.5 |
| C5U A45G C61G C66U A69U | ≤ 0.5 |
| C5G U16A G39A | ≤ 0.5 |
| C5G U26C A43G U47C U64A | ≤ 0.5 |
| C5U A20U U26A C49A A57C C62U | ≤ 0.5 |
| C5U C11A U26A C29U C30A C31U C60U C61U | ≤ 0.5 |
| C5U A14G G67A | 0.642 |
| C5U A21U A37C C61A A65C | ≤ 0.5 |
| C5U A14C C62A | 0.504 |
